B2AR ag: activates human beta-2 adrenergic receptor causing internalization. P07550. Am2.2-beta2AR cells, FAP receptor internalization, flow cytometry. response, % (no concentration beside the values). actives 0.43% (n = 340,000). AID 504454;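 active means response above a set limit, near 3 SD of response in nonfluorescent compounds, cut at about 42% in these data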
Rin1-Abl PPI inh: blocks binding of human Rin1 to Abl; P00519+Q13671; TR-FRET Rin1/Abl binding, biochemical; inhibition, % at 7.35 µM; actives 0.4% (n = 360,000); AID 588664; in the data active means inhibition above about 5%, passing the limit was not always enough
Arr AP2 block: inhibitors of human beta-arrestin and AP2 interaction. FITC-arrestin peptide / GST-AP2 beads, flow cytometry; AP2 beta2 appendage carries R879A mutation. inhibition, % at 10 µM. actives 0.31% (n = 340,000). AID 504490;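 active means inhibition above a set limit, near 3 SD of compounds lacking own fluorescence, cut at about 54% in these data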;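 further: plate controls were DMSO wells for no effect and 5 µM unlabelled arrestin peptide for full effect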
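Assay system: GST-AP2 R879A bound to glutathione beads, E. coli-expressed; Medium: PBS with 0.05% Tween 20 and 0.1% BSA; Also added: fluorescein-tagged arrestin peptide at 50 nM final; Timing: 12 min plus 1 h, RT; Measured by: flow cytometry, FL1 (488/535 nm); Evaluation: percent drop in bead-associated FITC signal.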
MBD2 DNA inh: MBD2-methylated oligo binding inhibition. Q9UBB5. TR-FRET, MBD2 binding to methylated oligonucleotide. inhibition, % at 4.4 µM. actives 0.31% (n = 370,000). AID 686964; in the data active means inhibition above about 13%
UHRF1 MBD2 ctr: human UHRF1 methylated DNA binding inhibitors; Q96T88; UHRF1 binding to methylated oligo, TR-FRET; inhibition, % at 4.4 µM; actives 0.75% (n = 370,000); in the data active means inhibition above about 21%;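 further: UHRF1 SRA domain binding a hemimethylated CpG hairpin DNA probe; 0% = median of test compound wells and 100% = reference inhibitor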
ABHD5 PLIN5 PPI: blocks binding of human ABHD5 to perilipin-5 | Split G. princeps luciferase complementation, luminescence, 4 h | inhibition, % at 4 µM | actives 0.78% (n = 360,000) | AID 602281;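 active means inhibition above the mean inhibition across every tested compound plus 3 SD, cut at about 22% in these data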;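 further: 0% = DMSO only wells and the 100% control is not disclosed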
Target sequence (Q00G26 whole entry, looked up): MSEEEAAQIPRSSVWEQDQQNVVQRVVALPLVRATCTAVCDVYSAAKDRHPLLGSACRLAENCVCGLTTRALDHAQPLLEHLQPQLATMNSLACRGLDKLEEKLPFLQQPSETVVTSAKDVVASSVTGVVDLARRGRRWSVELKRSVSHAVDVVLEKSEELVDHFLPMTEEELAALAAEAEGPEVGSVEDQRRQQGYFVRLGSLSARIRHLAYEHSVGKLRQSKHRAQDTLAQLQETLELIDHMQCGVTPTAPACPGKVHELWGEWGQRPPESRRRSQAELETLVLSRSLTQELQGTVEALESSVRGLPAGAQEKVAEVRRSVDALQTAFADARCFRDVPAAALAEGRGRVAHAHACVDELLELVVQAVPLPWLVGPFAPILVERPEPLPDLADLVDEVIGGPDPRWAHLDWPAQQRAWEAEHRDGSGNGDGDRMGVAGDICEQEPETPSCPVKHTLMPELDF
Target sequence (Q8WTS1 whole entry, looked up): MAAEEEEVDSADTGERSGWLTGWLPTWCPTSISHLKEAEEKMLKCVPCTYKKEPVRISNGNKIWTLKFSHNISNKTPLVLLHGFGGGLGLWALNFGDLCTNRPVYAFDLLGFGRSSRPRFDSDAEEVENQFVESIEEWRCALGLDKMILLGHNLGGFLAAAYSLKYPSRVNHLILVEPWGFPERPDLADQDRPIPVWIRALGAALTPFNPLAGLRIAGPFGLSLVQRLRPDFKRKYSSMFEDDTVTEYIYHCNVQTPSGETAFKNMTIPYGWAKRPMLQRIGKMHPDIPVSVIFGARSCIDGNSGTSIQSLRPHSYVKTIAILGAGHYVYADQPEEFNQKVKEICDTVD
B2AR ag CP1: human beta-2 adrenergic receptor agonism, cherry pick. shares compounds with B2AR ag. actives 25% (n = 1,100). Am2.2-beta2AR cells, FAP surface receptor, flow cytometry; active compounds read low. percent response (surface receptor), % at 10 µM;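 active means surface receptor percent response at or below 58%, roughly 3 SD from nonfluorescent compounds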
B2AR FAP counter: counter-screen for beta-2AR agonists: fluorescence in Am2.2 cells; FAP fluorogen flow cytometry, fluorescence counterscreen; active compounds read low; shares compounds with B2AR ag; calls only at 10 µM; 1,100 tested, under 10 active;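 active means percent response below a set limit in fluorescence channel 1 and below 50% in channel 8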
An asterisk follows results filed as active; i = inactive; . = no result shown; ! = a repeat was not active. Hits are enriched below; roughly 2.5% of the tested compounds scored in any of these assays.

SMILES | B2AR ag | Rin1-Abl PPI inh | Arr AP2 block | MBD2 DNA inh | UHRF1 MBD2 ctr | ABHD5 PLIN5 PPI | B2AR ag CP1 | B2AR FAP counter
COc1ccc(-c2nnc(COc3ccc(Br)cc3C)o2)cc1 | -4 | -3 | 6 | -7 | -1 | 1 | 107 | i
Cc1cc(S(=O)(=O)N2CCOCC2)ccc1OCC(=O)Nc1cccc(F)c1 | 7 | -1 | 29 | 3 | 0 | 0 | 126 | i
c1coc(Cn2nnnc2CN2CCN(C3CCCC3)CC2)c1 | 8 | -1 | 7 | 2 | 4 | -2 | . | .
Cc1cc(C)n(CCc2nc(-c3ccco3)cs2)n1 | -4 | -2 | 7 | 2 | 1 | 10 | . | .
COc1ccccc1C=NNC(=O)CSc1nc2ccccc2n1Cc1ccc(Cl)cc1 | . | . | . | -1 | 0 | . | . | .
O=c1[nH]c2ccccc2cc1CN(Cc1cccnc1)S(=O)(=O)c1ccc([N+](=O)[O-])cc1 | -18 | 1 | -5 | 0 | -1 | 1 | 151 | i
CCCCC(=O)Nc1ccc(C(=O)N(CC)c2ccccc2C)cc1 | 63* | 6 | 4 | -1 | 0 | -1 | 74 | i
OC(c1cc(C(F)(F)F)nc2c(C(F)(F)F)cccc12)C1CCCCN1 (centres undefined) | 36 | 1 | 3 | -3 | -1 | 4 | 99 | i
O=C(c1ccc(F)cc1F)N1CCC(Oc2cccnc2)CC1 | . | . | . | 4 | 4 | . | . | .
Cc1cc(CN(C)C(=O)CC2C(=O)NCCN2Cc2ccc(-c3ccccc3)cc2)on1 (centres undefined) | 46* | -2 | -2 | -8 | -3 | 1 | 90 | i
COc1cccc(OC)c1C(=O)Nc1ccc(NC(=O)c2ccco2)cc1 | -10 | -2 | 20 | 5 | 2 | -3 | 99 | i
Cc1oc(CC(C)C)cc1C(=O)Nc1cccc2ccccc12 | 43* | 0 | -9 | 1 | -3 | -12 | 99 | i
Cc1ccc(S(=O)(=O)N2CCC(C(=O)Nc3nnc(-c4ccc(F)cc4)s3)CC2)cc1 | 65* | 0 | 5 | 11 | 25* | -6 | 102 | i
O=C1CC(=O)CC(c2ccccc2)C1 | 2 | -2 | 15 | -2 | 1 | -3 | . | .
COCc1nnc(NC(=O)C(C)C)s1 | 53* | 0 | -5 | -5 | -1 | -10 | 95 | i
Cc1ccccc1OCc1n(CC(=O)OC2CC(C)CCC2C(C)C)c2ccccc2[n+]1C (centres undefined) | 108*! | 1 | 0 | 0 | 3 | 15 | 97 | i
COc1ccc(OC)c(S(=O)(=O)N(C)CC(=O)N2CCN(c3ccccc3F)CC2)c1 | -3 | 1 | -5 | 0 | -1 | 3 | 106 | i
CCS(=O)(=O)c1ncc(Cl)c(C(=O)Nc2ccc(S(=O)(=O)N3CCCC(C)C3)cc2)n1 (centres undefined) | 47* | -3 | 10 | 1 | 0 | 13 | 69 | i
COc1ccc(C)cc1NC(=O)CSc1nnc(-c2n[nH]c3c2CCC3)n1N | . | . | . | 2 | 9 | . | . | .
CC1(C(=O)NCc2ccc(C(F)(F)F)cc2)CCN1Cc1c(F)cccc1F (centres undefined) | . | 1 | . | -2 | -1 | 4 | . | .
COCCNC(=O)/C(C#N)=C/c1ccc(N2CCOCC2)o1 | 4 | -25 | 5 | -18 | -47 | 10 | . | .
N#Cc1ccccc1N1CCN(S(=O)(=O)c2ccc3c(c2)CCC(=O)N3)CC1 | . | . | . | 2 | 1 | . | . | .
CCCCC(=O)Nc1ccc(C(=O)NCC2COc3ccccc3O2)cc1 (centres undefined) | . | . | . | 0 | -5 | . | . | .
O=C(NCCN1CCC(Cc2ccccc2)CC1)C1CCCN(S(=O)(=O)c2ccccc2)C1 (centres undefined) | . | . | . | -1 | 0 | . | . | .
CCCNC(=O)C[C@H]1CC[C@H]2[C@@H](COc3ccc(NC(=O)c4cncs4)cc3C(=O)N2C)O1 | . | . | . | 10 | 4 | . | . | .
SMILES | B2AR ag | Rin1-Abl PPI inh | Arr AP2 block | MBD2 DNA inh | UHRF1 MBD2 ctr | ABHD5 PLIN5 PPI | B2AR ag CP1 | B2AR FAP counter
CCc1nnc(NC(=O)CCC(=O)N2CCN(Cc3cc(F)ccc3OC)CC2)s1 | -5 | 2 | -56 | -1 | 1 | 4 | . | .
CC(C)CN1C(=O)N2Cc3ccccc3C2CS1(=O)=O (centres undefined) | . | . | . | 2 | -1 | . | . | .
Cc1c(Br)c([N+](=O)[O-])nn1CCCC(=O)Nc1sc2c(c1C#N)CCC2 | 59* | -2 | 5 | 0 | 0 | -16 | 128 | i
FC(F)(F)c1ccccc1Cn1ccc2ccc(-c3ccc4ccn(Cc5ccccc5)c4c3)cc21 | . | . | . | 0 | 0 | . | . | .
CCN(CC)c1ccc(-c2nn3c(-c4ccccc4OC)nnc3s2)cc1 | 42* | -2 | 21 | . | . | -3 | 81 | i
Oc1ccc(C[C@@H]2CNCCN2CCc2cc(C(F)(F)F)cc(C(F)(F)F)c2)cc1 | 80* | 0 | 10 | -6 | -6 | 7 | 93 | i
O=c1c2ccccc2sn1-c1cccc(Cl)c1 | . | -1 | . | 1 | 1 | -7 | . | .
CCn1c2ccccc2c2cc(CNCc3ccc(OC)cc3OC)ccc21 | 51* | 5 | 1 | 0 | 1 | 19 | 76 | i
COc1ccc(Cl)cc1C(=O)N1CCN(c2ccccn2)CC1 | 52* | -1 | 4 | 3 | 2 | -3 | 124 | i
CCN(CC)CCCNC(=O)c1cn(CC)c2ccc(S(=O)(=O)N3CCc4ccccc4C3)cc2c1=O | 4 | -1 | -6 | 1 | 1 | 1 | . | .
COc1cc(CNCCc2ccc(S(N)(=O)=O)cc2)ccc1OCc1ccc(Cl)cc1 | 55* | 5 | 13 | 3 | -1 | 15 | 93 | i
COC(=O)C[C@H]1CC[C@H]2[C@H](COc3ccc(NS(=O)(=O)c4ccccc4C)cc3C(=O)N2C)O1 | . | . | . | 3 | -1 | . | . | .
O=C(c1cccn2c(=O)c3ccccc3nc12)N1CCN(c2ccccn2)CC1 | -9 | -5 | 0 | -4 | 2 | 2 | . | .
Cc1cc(Cl)c2oc(C(=O)N3CCN(c4ccncc4)CC3)c(C)c2c1 | 65* | 2 | 28 | -2 | -1 | 16 | 65 | i
COc1ccc(/C=N/n2cnc3c([nH]c4ccc(F)cc43)c2=O)cc1CSc1ccccn1 | 58* | -2 | 5 | 1 | 6 | 3 | 79 | i
O=C(CN(C(=O)OCC1c2ccccc2-c2ccccc21)[C@@H](Cc1ccccc1)C(=O)O)OCc1ccc(C(=O)NCc2ccccc2)cc1 | . | . | . | 0 | -3 | . | . | .
Cc1ccc2sc(N(CCN(C)C)C(=O)c3ccc4ccccc4c3)nc2c1C | 0 | -3 | 33 | -1 | -1 | 6 | . | .

Source: PubChem BioAssay
